Calls of active or inactive are those of the source. The calls are words filed in the database; no cut-off is given here.

In ChEMBL document CHEMBL3862029, “Discovery of 8-Membered Ring Sulfonamides as Inhibitors of Oncogenic Mutant Isocitrate Dehydrogenase 1” (ACS Med Chem Lett, 2016) one finds IC50, inhibition and EC50 data, which are given here for 43 molecules.

For the first experiment, the target named is T1, Isocitrate dehydrogenase [NADP] cytoplasmic (Homo sapiens, UniProt O75874, R132H). In words: Inhibition of human C-terminal His8-tagged IDH1-R132H mutant expressed in Escherichia coli Rosetta assessed as inhibition of ketoreductase activity by measuring NADPH consumption preincubated for 60 mins followed by addition of alpha-KG as substrate measured after 50 mins in presence of NADPH and Mg2+ by resazurin based diaphorase-coupled fluorescence assay. The essentials:
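IDH1-R132H–Mg2+ ketoreductase assay reading NADPH consumption through a diaphorase-coupled fluorescence reaction. Buffer contained 0.01% Tween 20 against aggregation. Primary screen at 15 μM in duplicate, with positives set at ≥60% inhibition in both replicates. Retests were in 8-point dose.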
Target sequence in this assay (O75874 2-414 R132H limits assumed): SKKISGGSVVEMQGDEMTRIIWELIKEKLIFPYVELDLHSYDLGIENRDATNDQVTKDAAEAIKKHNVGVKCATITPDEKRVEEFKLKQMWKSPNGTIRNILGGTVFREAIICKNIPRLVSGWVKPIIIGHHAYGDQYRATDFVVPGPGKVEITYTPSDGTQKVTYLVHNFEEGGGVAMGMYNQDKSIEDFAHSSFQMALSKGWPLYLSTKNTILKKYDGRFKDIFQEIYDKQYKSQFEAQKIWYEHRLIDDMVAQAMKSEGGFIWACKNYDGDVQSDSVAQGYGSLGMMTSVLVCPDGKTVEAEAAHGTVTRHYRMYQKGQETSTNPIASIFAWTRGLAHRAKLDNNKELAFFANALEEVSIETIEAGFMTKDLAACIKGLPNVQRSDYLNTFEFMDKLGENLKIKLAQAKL
The IC50 is the concentration at which inhibition is half-maximal. With `COc1ccc(C#Cc2ccc3c(c2)O[C@@H](CN(C)C(=O)NC2CCCCC2)[C@H](C)CN([C@@H](C)CO)S3(=O)=O)cc1`, the half-inhibitory concentration (IC50) stood at 91 nM.
As for `Cc1noc(C)c1NC(=O)N(C)C[C@@H]1Oc2cc(C#Cc3cccc(F)c3)ccc2S(=O)(=O)N([C@@H](C)CO)C[C@H]1C`, the IC50 was 11000 nM.
The same measure, in the same setting: the value for `C[C@H]1CN([C@@H](C)CO)S(=O)(=O)c2ccc(C#Cc3cccc(F)c3)cc2O[C@H]1CN(C)C(=O)NC1CCCCC1` was 6300 nM; that for `C[C@H]1CN([C@@H](C)CO)S(=O)(=O)c2ccc(C#Cc3cccc(F)c3)cc2O[C@@H]1CN(C)C(=O)NC1CCCCC1` was 1000 nM; that for `C[C@@H]1CN([C@@H](C)CO)S(=O)(=O)c2ccc(C#CBr)cc2O[C@H]1CN(C)C(=O)NC1CCCCC1` was more than 20000 nM.
Still for that read-out and setting: the value for `CCNC(=O)N(C)C[C@@H]1Oc2cc(C#Cc3cccc(F)c3)ccc2S(=O)(=O)N([C@@H](C)CO)C[C@H]1C` was 1400 nM.
On the same count and under the same terms, the value for `C[C@@H]1CN([C@@H](C)CO)S(=O)(=O)c2ccc(C#Cc3ccc(Cl)cc3)cc2O[C@H]1CN(C)C(=O)NC1CCCCC1` was 56 nM.
On to `C[C@@H]1CN([C@@H](C)CO)S(=O)(=O)c2ccc(/C=C/c3ccccc3)cc2O[C@H]1CN(C)C(=O)NC1CCCCC1`, for which the IC50 is 190 nM.
Still for that read-out and setting: the value for `C[C@@H]1CN([C@@H](C)CO)S(=O)(=O)c2ccc(C#Cc3cccc(F)c3)cc2O[C@H]1CN(C)C(=O)CC1CCCCC1` was 360 nM; that for `COc1ccc(OC[C@H](C)N2C[C@@H](C)[C@H](CN(C)C(=O)NC3CCCCC3)Oc3cc(C#Cc4cccnc4)ccc3S2(=O)=O)cc1` was 96 nM; that for `C[C@@H]1CN([C@@H](C)CO)S(=O)(=O)c2ccc(C#Cc3cccc(Cl)c3)cc2O[C@H]1CN(C)C(=O)NC1CCCCC1` was 60 nM.
The same measure, in the same setting: for `C#Cc1ccc2c(c1)O[C@@H](CN(C)C(=O)NC1CCCCC1)[C@H](C)CN([C@@H](C)CO)S2(=O)=O` the value was 7700 nM; for `C[C@@H]1CN([C@@H](C)CO)S(=O)(=O)c2ccc(C#Cc3ccccc3F)cc2O[C@H]1CN(C)C(=O)NC1CCCCC1`, 91 nM.
On the same count and under the same terms, the value for `C[C@@H]1CN([C@@H](C)CO)S(=O)(=O)c2ccc(C#Cc3cccnc3)cc2O[C@H]1CN(C)C(=S)NC1CCCCC1` was 160 nM.
As for `C[C@H](CO)N1C[C@H](C)[C@@H](CN(C)C(=O)NC2CCCCC2)Oc2cc(C#Cc3cccc(F)c3)ccc2S1(=O)=O`, the 50% inhibitory concentration (IC50) was determined as 1700 nM.
On to `C[C@@H]1CN([C@H](C)CO)S(=O)(=O)c2ccc(C#Cc3cccc(F)c3)cc2O[C@@H]1CN(C)C(=O)NC1CCCCC1`, for which the IC50 was found to be 5300 nM.
With `C[C@@H]1CN([C@@H](C)CO)S(=O)(=O)c2ccc(C#Cc3cccnc3)cc2O[C@H]1CCC(=O)NC1CCCCC1`, the IC50 was 9100 nM.
For `C[C@@H]1CN([C@@H](C)CO)S(=O)(=O)c2ccc(-c3cccnc3)cc2O[C@H]1CN(C)C(=O)NC1CCCCC1`, the IC50 was 6400 nM.
Regarding `C[C@@H]1CN([C@@H](C)CN(C)C)S(=O)(=O)c2ccc(C#Cc3ccc(F)cc3)cc2O[C@H]1CN(C)C(=O)NC1CCCCC1`, the IC50 stood at 32 nM.
For `C[C@@H]1CN([C@@H](C)CO)S(=O)(=O)c2ccc(C#Cc3cccc(F)c3)cc2O[C@H]1CN(C)C(=O)Nc1ccccc1`, the IC50 stood at 3100 nM.
`C[C@@H]1CN([C@@H](C)CO)S(=O)(=O)c2ccc(C#Cc3cccc(F)c3)cc2O[C@H]1CN(C)C(=O)NC1CCCC1`: the half-inhibitory concentration (IC50) is 80 nM.
With `C[C@@H]1CN([C@@H](C)CO)S(=O)(=O)c2ccc(C#C[Si](C)(C)C)cc2O[C@H]1CN(C)C(=O)NC1CCCCC1`, the IC50 stood at 140 nM.
Turning to `C[C@@H]1CN([C@@H](C)CO)S(=O)(=O)c2ccc(C#Cc3cccc(F)c3)cc2O[C@H]1CN(C)C(=O)NCC1CCCCC1`, the IC50 was found to be 160 nM.
In the case of `C[C@@H]1CN([C@@H](C)CO)S(=O)(=O)c2ccc(C#Cc3ccc(F)cn3)cc2O[C@H]1CN(C)C(=O)NC1CCCCC1`, the half-maximal inhibitory concentration (IC50) came out at 260 nM.
Same read-out and setting: for `C[C@@H]1CN([C@@H](C)CO)S(=O)(=O)c2ccc(C#CC3CCCCC3)cc2O[C@H]1CN(C)C(=O)NC1CCCCC1` the value was 90 nM.
On to `C[C@@H]1CN([C@@H](C)CO)S(=O)(=O)c2ccc(C#Cc3cccc(F)c3)cc2O[C@H]1CN(C)C(=O)C1CCOCC1`, for which the IC50 worked out at 7900 nM.
On the same count and under the same terms, the value for `C[C@@H]1CN([C@@H](C)CO)S(=O)(=O)c2ccc(C#Cc3ccccc3)cc2O[C@H]1CN(C)C(=O)NC1CCCCC1` was 75 nM; that for `C[C@@H]1CN([C@@H](C)CO)S(=O)(=O)c2ccc(C#Cc3cncn3C)cc2O[C@H]1CN(C)C(=O)NC1CCCCC1` was 1600 nM.
`C[C@@H]1CN([C@@H](C)CO)S(=O)(=O)c2ccc(C#Cc3ccc(F)c(F)c3)cc2O[C@H]1CN(C)C(=O)NC1CCCCC1`: the IC50 amounted to 28 nM.
In the case of `CCCNC(=O)N(C)C[C@@H]1Oc2cc(C#Cc3cccc(F)c3)ccc2S(=O)(=O)N([C@@H](C)CO)C[C@H]1C`, the IC50 turned out to be 550 nM.
As to `C[C@@H]1CN([C@@H](C)CO)S(=O)(=O)c2ccc(C#Cc3cccc(F)c3)cc2O[C@H]1CN(C)C(=O)N(C)C1CCCCC1`, the IC50 amounted to 5700 nM.
Same read-out and setting: for `C[C@@H]1CN([C@@H](C)CO)S(=O)(=O)c2ccc(C#Cc3cccc(F)c3)cc2O[C@H]1CN(C)C(=O)OC(C)(C)C` the value was 1600 nM; for `C[C@@H]1CN([C@@H](C)CO)S(=O)(=O)c2ccc(C#Cc3cccc(F)c3)cc2O[C@H]1CN(C)C(=O)c1ccno1`, 19000 nM.
For the molecule `C[C@@H]1CN([C@H](C)CO)S(=O)(=O)c2ccc(C#Cc3cccc(F)c3)cc2O[C@H]1CN(C)C(=O)NC1CCCCC1`, the half-inhibitory concentration (IC50) worked out at 600 nM.
`C[C@@H]1CN([C@@H](C)CO)S(=O)(=O)c2ccc(C#Cc3cccc(F)c3)cc2O[C@@H]1CN(C)C(=O)NC1CCCCC1`: the IC50 turned out to be 3900 nM.
Take `C[C@@H]1CN([C@@H](C)CO)S(=O)(=O)c2ccc(C#Cc3ccc(F)cc3)cc2O[C@H]1CN(C)C(=O)NC1CCCCC1`: the IC50 came out at 37 nM.
Turning to `C[C@H](CO)N1C[C@H](C)[C@H](CN(C)C(=O)NC2CCCCC2)Oc2cc(C#Cc3cccc(F)c3)ccc2S1(=O)=O`, the half-maximal inhibitory concentration (IC50) was more than 20000 nM.
For `C[C@@H]1CN([C@@H](C)CO)S(=O)(=O)c2ccc(C#Cc3cccc(F)c3)cc2O[C@H]1CN(C)C(=O)C1CCCCC1`, the IC50 is 440 nM.
With `C[C@@H]1CN([C@@H](C)CO)S(=O)(=O)c2ccc(C#Cc3cncnc3)cc2O[C@H]1CN(C)C(=O)NC1CCCCC1`, the IC50 worked out at 320 nM.
For `C[C@@H]1CN([C@@H](C)CO)S(=O)(=O)c2ccc(C#Cc3cccc(F)c3)cc2O[C@H]1CN(C)C(=O)NC1CC1`, the 50% inhibitory concentration (IC50) amounted to 1000 nM.
Consider `C[C@@H]1CN([C@@H](C)CO)S(=O)(=O)c2ccc(C#Cc3cccnc3)cc2O[C@H]1CN(C)C(=O)NC1CCCCC1`, for which the IC50 is 140 nM.
As to `C[C@@H]1CN([C@@H](C)CO)S(=O)(=O)c2ccc(C#Cc3cccc(F)c3)cc2O[C@H]1CN(C)CCC1CCNCC1`, the IC50 was 7400 nM.

For a further experiment, the system named is Isocitrate dehydrogenase [NADP] cytoplasmic (Homo sapiens), O75874 [R132H]. In words: (§1) Inhibition of IDH1-R132H mutant (unknown origin) expressed in human HA1EM cells assessed as suppression of R-2HG secretion measured after 72 hrs by LC-MS/MS analysis. It is filed as cell-based. The method, boiled down: (§2)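 HA1E-M cells (HEK-293 derivative) engineered to overexpress IDH1-R132H and release R-2HG into growth media. Compound treatment for 72 h, then R-2HG in conditioned media measured by LC-MS. Values normalized to DMSO-treated controls; EC50 from three independent experiments, each run in triplicate.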
Isocitrate dehydrogenase [NADP] cytoplasmic (Homo sapiens), O75874 [R132H], sequence (O75874 whole entry R132H): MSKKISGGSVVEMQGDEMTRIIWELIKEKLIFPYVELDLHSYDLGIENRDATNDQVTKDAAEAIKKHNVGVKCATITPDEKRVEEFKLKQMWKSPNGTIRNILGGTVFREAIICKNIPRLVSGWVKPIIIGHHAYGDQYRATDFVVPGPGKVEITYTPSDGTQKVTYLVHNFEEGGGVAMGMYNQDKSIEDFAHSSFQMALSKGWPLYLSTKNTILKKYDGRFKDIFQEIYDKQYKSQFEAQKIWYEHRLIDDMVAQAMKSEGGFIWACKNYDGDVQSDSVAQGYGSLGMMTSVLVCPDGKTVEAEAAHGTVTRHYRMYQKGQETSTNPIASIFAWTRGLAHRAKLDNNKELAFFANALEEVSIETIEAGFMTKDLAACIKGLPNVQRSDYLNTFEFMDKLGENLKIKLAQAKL
`Cc1ccccc1C(C(=O)NC1CCCCC1)N(C(=O)Cn1ccnc1C)c1cccc(F)c1` (stereo not given): the inhibition entry is “Dose-dependent effect”.

A further experiment addresses T1, Isocitrate dehydrogenase [NADP] cytoplasmic. Described as §1. The experiment is classed as cell-based. The method, boiled down:
as §2
Target sequence in this assay (O75874 whole entry R132H): as above
The EC50 is the concentration that produces a half-maximal response. Regarding `Cc1ccccc1C(C(=O)NC1CCCCC1)N(C(=O)Cn1ccnc1C)c1cccc(F)c1` (stereo not given), the EC50 was determined as 60 nM.

A further experiment has as its system Isocitrate dehydrogenase [NADP] cytoplasmic (Homo sapiens), O75874 [R132H]. In words: Inhibition of human C-terminal His8-tagged IDH1-R132H mutant expressed in Escherichia coli Rosetta assessed as inhibition of ketoreductase activity by measuring NADPH consumption preincubated for 10 mins followed by addition of NADPH and alpha-KG as substrate by fluorescence method. The essentials: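 Purified IDH1-R132H incubated with α-KG and NADPH; direct kinetic read of falling NADPH fluorescence, run in dose. Enzyme concentration kept below that of the screening assays so inhibitor stays far above enzyme. IC50 values are geometric means of at least three independent experiments.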
With `Cc1ccccc1C(C(=O)NC1CCCCC1)N(C(=O)Cn1ccnc1C)c1cccc(F)c1` (stereo not given), the inhibition result is “Active”.
